# Results from ChEMBL document CHEMBL4261642, “Design, synthesis, and ex vivo evaluation of a selective inhibitor for retinaldehyde dehydrogenase enzymes” (Bioorg Med Chem, 2018).
# Active and inactive are the calls of the source. No cut-off for these calls is given here.
# B1: Aldehyde dehydrogenase 1A1 (Gallus gallus), P27463 (protein)
# chain: MKKQGSPSNPAPVLPALPEPLKDLKIKYTKIFINNEWHDSVSGKKFEVFNPANEEKICEVAEGDKADIDKAVKAARKAFELGSPWRTMDASERGRLLNKLADLVERDRLTLATMEAIDGGKLFSTAYLMDLGACIKTIRYCAGWADKIHGRTVPMDGNFFTFTRHEPVGVCGQIIPWNFPLVMFIWKIAPALCCGNTVVVKPAEQTPLSALYMGSLIKEAGFPPGVVNIVPGFGPTAGAAISHHMDIDKVSFTGSTEVGKLIKEAAGKTNLKRVTLELGGKSPNIIFADADLDEAAEFAHIGLFYHQGQCCIAGSRIFVEEPIYDEFVRRSIERAKKYTLGDPLLPGVQQGPQIDKEQFQKILDLIESGKKEGAKLECGGGPWGNKGYFIQPTVFSNVTDDMRIAKEEIFGPVQQIMKFKTIDEVIKRANNTTYGLAAAVFTKDIDKALTFASALQAGTVWVNCYSAFSAQCPFGGFKMSGNGRELGEYGLQEYTEVKTVTIKIPQKNS
# B2: Retinal dehydrogenase 2 (Gallus gallus), O93344 (protein)
# chain: MTSSKIEMPGEVKADPAALMASLHLLPSPTLNLEIKHTKIFINNEWQNSESGRVFPVYNPATGEQICEIQEADKVDTDKAVRAARLAFSLGSVWRRMDASERGQLLDKLADLVERDRAVLATMESLNSGKPFLQAFYVDLQGVIKTLRYYAGWADKIHGMTIPVDGDYFTFTRHEPIGVCGQIIPWNFPLLMFAWKIAPALCCGNTVVIKPAEQTPLSALYMGALIKEAGFPPGVVNILPGFGPIVGAAIASHVGIDKIAFTGSTEVGKLIQEAAGRSNLKRVTLELGGKSPNIIFADADLDYAVEQAHQGVFFNQGQCCTAGSRIYVEESIYEEFVRRSVERAKRRVVGSPFDPTTEQGPQIDKKQYNKILELIQSGITEGAKLECGGKGLGRKGFFIEPTVFSNVTDDMRIAKEEIFGPVQEILRFKTVDEVIERANNSDFGLVAAVFTNDINKALTVSSAMQAGTVWINCYNALNAQSPFGGFKMSGNGREMGESGLREYSEVKTVTIKIPQKNS
# What was measured:
# [1] = target: T1, Retinal dehydrogenase 2 (Gallus gallus) (UniProt O93344); assay: Inhibition of RALDH2 in living intact choroid isolated from 4 day recovering chick eyes assessed as inhibition of ATRA synthesis at 0.1 uM after 24 hrs in presence of […]
# T1 sequence (whole entry): B2 chain
# [2] = target: T1, Retinal dehydrogenase 2 (Gallus gallus); assay: Inhibition of RALDH2 in living intact choroid isolated from 4 day recovering chick eyes assessed as inhibition of ATRA synthesis at 1 uM after 24 hrs in presence of […]
# [3] = target: T2, Aldehyde dehydrogenase, mitochondrial (Homo sapiens, UniProt P05091); assay: Inhibition of N-terminal His6-tagged recombinant human mitochondrial ALDH2 using propionaldehyde as substrate preincubated for 20 mins to 1 hr followed by substrate addition and measured for 5 mins in presence of NADH by spectrophotometric assay; conditions: read-out: IC50
# T2 sequence (P05091 whole entry): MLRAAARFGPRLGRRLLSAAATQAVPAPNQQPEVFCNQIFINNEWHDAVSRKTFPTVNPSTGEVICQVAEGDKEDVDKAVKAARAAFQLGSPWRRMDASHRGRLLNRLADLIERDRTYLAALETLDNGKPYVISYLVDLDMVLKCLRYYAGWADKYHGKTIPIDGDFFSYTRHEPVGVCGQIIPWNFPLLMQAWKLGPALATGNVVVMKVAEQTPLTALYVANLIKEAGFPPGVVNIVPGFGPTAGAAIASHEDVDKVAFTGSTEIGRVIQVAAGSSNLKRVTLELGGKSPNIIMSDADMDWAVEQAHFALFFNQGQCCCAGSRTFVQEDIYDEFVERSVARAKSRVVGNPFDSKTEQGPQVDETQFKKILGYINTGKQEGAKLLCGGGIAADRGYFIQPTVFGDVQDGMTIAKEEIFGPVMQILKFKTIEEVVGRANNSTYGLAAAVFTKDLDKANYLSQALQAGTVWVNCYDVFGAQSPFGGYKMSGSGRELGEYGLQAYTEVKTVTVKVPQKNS
# [4] = target: T3, Retinal dehydrogenase 2 (Gallus gallus, UniProt O93344); assay: Inhibition of RALDH2 in living intact choroid isolated from 4 day recovering chick eyes assessed as inhibition of ATRA synthesis after 24 hrs in presence of […]
# T3 sequence (O93344 whole entry): B2 chain
# [5] = target: T1, Retinal dehydrogenase 2 (Gallus gallus); assay: Inhibition of RALDH2 in living intact choroid isolated from 4 day recovering chick eyes assessed as inhibition of ATRA synthesis at 10 uM after 24 hrs in presence of […]
# [6] = target: T1, Retinal dehydrogenase 2 (Gallus gallus); assay: Inhibition of RALDH2 in living intact choroid isolated from normal chick eyes assessed as inhibition of ATRA synthesis after 24 hrs in presence of retinaldehyde and NAD+
# [7] = compound: CC1=C(/C=C/C(C)=C/C=C/C(C)=C/C(=O)C(Cl)Cl)C(C)(C)CCC1; assay: Inhibition of N-terminal His6-tagged recombinant chick RALDH1 expressed in Escherichia coli BL21(DE3) cells at 100 nM using RAL as substrate assessed as Vmax preincubated for 20 mins followed by substrate addition and measured after 30 mins in presence of NADH by fluorescence assay (reference value: 54.77 +/- 7.58 pmol/microM/min); conditions: Gallus gallus
# [8] = compound: CC1=C(/C=C/C(C)=C/C=C/C(C)=C/C(=O)C(Cl)Cl)C(C)(C)CCC1; assay: Inhibition of N-terminal His6-tagged recombinant chick RALDH1 expressed in Escherichia coli BL21(DE3) cells at 1000 nM using RAL as substrate assessed as Km preincubated for 20 mins followed by substrate addition and measured after 30 mins in presence of NADH by fluorescence assay (reference value: 67.09 +/- 25.06 microM); conditions: Gallus gallus
# [9] = compound: CC1=C(/C=C/C(C)=C/C=C/C(C)=C/C(=O)C(Cl)Cl)C(C)(C)CCC1; assay: Inhibition of N-terminal His6-tagged recombinant chick RALDH1 expressed in Escherichia coli BL21(DE3) cells at 500 nM using RAL as substrate assessed as Km preincubated for 20 mins followed by substrate addition and measured after 30 mins in presence of NADH by fluorescence assay (reference value: 67.09 +/- 25.06 microM); conditions: Gallus gallus
# [10] = compound: CC1=C(/C=C/C(C)=C/C=C/C(C)=C/C(=O)C(Cl)Cl)C(C)(C)CCC1; assay: Inhibition of N-terminal His6-tagged recombinant chick RALDH1 expressed in Escherichia coli BL21(DE3) cells at 500 nM using RAL as substrate assessed as Vmax preincubated for 20 mins followed by substrate addition and measured after 30 mins in presence of NADH by fluorescence assay (reference value: 54.77 +/- 7.58 pmol/microM/min); conditions: Gallus gallus
# [11] = compound: CC1=C(/C=C/C(C)=C/C=C/C(C)=C/C(=O)C(Cl)Cl)C(C)(C)CCC1; assay: Inhibition of N-terminal His6-tagged recombinant chick RALDH1 expressed in Escherichia coli BL21(DE3) cells at 100 nM using RAL as substrate assessed as Km preincubated for 20 mins followed by substrate addition and measured after 30 mins in presence of NADH by fluorescence assay (reference value: 67.09 +/- 25.06 microM); conditions: Gallus gallus
# [12] = compound: CC1=C(/C=C/C(C)=C/C=C/C(C)=C/C(=O)C(Cl)Cl)C(C)(C)CCC1; assay: Inhibition of N-terminal His6-tagged recombinant chick RALDH1 expressed in Escherichia coli BL21(DE3) cells at 1000 nM using RAL as substrate assessed as Vmax preincubated for 20 mins followed by substrate addition and measured after 30 mins in presence of NADH by fluorescence assay (reference value: 54.77 +/- 7.58 pmol/microM/min); conditions: Gallus gallus
# [13] = compound: CC1=C(/C=C/C(C)=C/C=C/C(C)=C/C(=O)C(Cl)Cl)C(C)(C)CCC1; assay: Inhibition of N-terminal His6-tagged recombinant chick RALDH2 expressed in Escherichia coli BL21(DE3) cells at 200 nM using RAL as substrate assessed as Km preincubated for 20 mins followed by substrate addition and measured after 30 mins in presence of NADH by fluorescence assay (reference value: 82.12 +/- 28.41 microM); conditions: Gallus gallus
# [14] = compound: CC1=C(/C=C/C(C)=C/C=C/C(C)=C/C(=O)C(Cl)Cl)C(C)(C)CCC1; assay: Inhibition of N-terminal His6-tagged recombinant chick RALDH2 expressed in Escherichia coli BL21(DE3) cells at 250 nM using RAL as substrate assessed as Vmax preincubated for 20 mins followed by substrate addition and measured after 30 mins in presence of NADH by fluorescence assay (reference value: 1665 +/- 239.28 pmol/microM/min); conditions: Gallus gallus
# [15] = compound: CC1=C(/C=C/C(C)=C/C=C/C(C)=C/C(=O)C(Cl)Cl)C(C)(C)CCC1; assay: Inhibition of N-terminal His6-tagged recombinant chick RALDH2 expressed in Escherichia coli BL21(DE3) cells at 250 nM using RAL as substrate assessed as Km preincubated for 20 mins followed by substrate addition and measured after 30 mins in presence of NADH by fluorescence assay (reference value: 82.12 +/- 28.41 microM); conditions: Gallus gallus
# [16] = compound: CC1=C(/C=C/C(C)=C/C=C/C(C)=C/C(=O)C(Cl)Cl)C(C)(C)CCC1; assay: Inhibition of N-terminal His6-tagged recombinant chick RALDH2 expressed in Escherichia coli BL21(DE3) cells at 50 nM using RAL as substrate assessed as Vmax preincubated for 20 mins followed by substrate addition and measured after 30 mins in presence of NADH by fluorescence assay (reference value: 1665 +/- 239.28 pmol/microM/min); conditions: Gallus gallus
# [17] = compound: CC1=C(/C=C/C(C)=C/C=C/C(C)=C/C(=O)C(Cl)Cl)C(C)(C)CCC1; assay: Inhibition of N-terminal His6-tagged recombinant chick RALDH2 expressed in Escherichia coli BL21(DE3) cells at 150 nM using RAL as substrate assessed as Vmax preincubated for 20 mins followed by substrate addition and measured after 30 mins in presence of NADH by fluorescence assay (reference value: 1665 +/- 239.28 pmol/microM/min); conditions: Gallus gallus
# [18] = compound: CC1=C(/C=C/C(C)=C/C=C/C(C)=C/C(=O)C(Cl)Cl)C(C)(C)CCC1; assay: Inhibition of N-terminal His6-tagged recombinant chick RALDH2 expressed in Escherichia coli BL21(DE3) cells at 150 nM using RAL as substrate assessed as Km preincubated for 20 mins followed by substrate addition and measured after 30 mins in presence of NADH by fluorescence assay (reference value: 82.12 +/- 28.41 microM); conditions: Gallus gallus
# [19] = compound: CC1=C(/C=C/C(C)=C/C=C/C(C)=C/C(=O)C(Cl)Cl)C(C)(C)CCC1; assay: Inhibition of N-terminal His6-tagged recombinant chick RALDH2 expressed in Escherichia coli BL21(DE3) cells at 100 nM using RAL as substrate assessed as Km preincubated for 20 mins followed by substrate addition and measured after 30 mins in presence of NADH by fluorescence assay (reference value: 82.12 +/- 28.41 microM); conditions: Gallus gallus
# [20] = compound: CC1=C(/C=C/C(C)=C/C=C/C(C)=C/C(=O)C(Cl)Cl)C(C)(C)CCC1; assay: Inhibition of N-terminal His6-tagged recombinant chick RALDH2 expressed in Escherichia coli BL21(DE3) cells at 200 nM using RAL as substrate assessed as Vmax preincubated for 20 mins followed by substrate addition and measured after 30 mins in presence of NADH by fluorescence assay (reference value: 1665 +/- 239.28 pmol/microM/min); conditions: Gallus gallus
# [21] = compound: CC1=C(/C=C/C(C)=C/C=C/C(C)=C/C(=O)C(Cl)Cl)C(C)(C)CCC1; assay: Inhibition of N-terminal His6-tagged recombinant chick RALDH2 expressed in Escherichia coli BL21(DE3) cells at 50 nM using RAL as substrate assessed as Km preincubated for 20 mins followed by substrate addition and measured after 30 mins in presence of NADH by fluorescence assay (reference value: 82.12 +/- 28.41 microM); conditions: Gallus gallus
# [22] = compound: CC1=C(/C=C/C(C)=C/C=C/C(C)=C/C(=O)C(Cl)Cl)C(C)(C)CCC1; assay: Inhibition of N-terminal His6-tagged recombinant chick RALDH2 expressed in Escherichia coli BL21(DE3) cells at 100 nM using RAL as substrate assessed as Vmax preincubated for 20 mins followed by substrate addition and measured after 30 mins in presence of NADH by fluorescence assay (reference value: 1665 +/- 239.28 pmol/microM/min); conditions: Gallus gallus
# [23] = compound: CC1=C(/C=C/C(C)=C/C=C/C(C)=C/C(=O)C(Cl)Cl)C(C)(C)CCC1; assay: Inhibition of N-terminal His6-tagged recombinant chick RALDH2 expressed in Escherichia coli BL21(DE3) cells at 150 nM using RAL as substrate assessed as Vmax at enzyme concentrations of 183 to 365 nM measured after 30 mins in presence of NADH by fluorescence assay; conditions: Gallus gallus
# Outline: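 Chick RALDH2 at 46–365 nM pre-incubated 20 min with a fixed 150 nM inhibitor. NADH synthesis then started with 250 μM retinaldehyde and 4 mM NAD+, 30 min at 37°C, read fluorimetrically. Vmax plotted against enzyme concentration.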
molecule,measurement,setting,value
O=C(NCCCCCCCCNC(=O)C(Cl)Cl)C(Cl)Cl,inhibition,[1],40%
same,inhibition,[2],51%
same,IC50,[3],229 nM
same,EC50,[4],44.5 nM
same,inhibition,[5],76%
same,inhibition,[6],inactive
B1,Vmax,[7],50.1 pmol/µM/min
same,Km,[8],22.8 µM
same,Km,[9],32.9 µM
same,Vmax,[10],33.8 pmol/µM/min
same,Km,[11],62.2 µM
same,Vmax,[12],25.7 pmol/µM/min
B2,Km,[13],18.3 µM
same,Vmax,[14],503 pmol/µM/min
same,Km,[15],14.9 µM
same,Vmax,[16],1560 pmol/µM/min
same,Vmax,[17],867 pmol/µM/min
same,Km,[18],22.7 µM
same,Km,[19],47.2 µM
same,Vmax,[20],666 pmol/µM/min
same,Km,[21],80.7 µM
same,Vmax,[22],1150 pmol/µM/min
same,Vmax,[23],0.5 to 3.01 µM/min
